We go through 72 compounds from ChEMBL document CHEMBL4513216, “Probing the Open Global Health Chemical Diversity Library for Multistage-Active Starting Points for Next-Generation Antimalarials” (ACS Infect Dis, 2020).

The nature of this series: Toxicity liver stage against HepG2, at 10uM. It counts as cell-based. Also on record: test concentration 10 uM, cell line HepG2-A16-CD81EGFP. The conditions noted are these: human, HepG2-A16-CD81EGFP cells; read-out: INHIBITION
The method, boiled down: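 Uninfected HepG2-A16-CD81EGFP cells, 3 × 10^3 per well, 1536-well, plated on prespotted compound at 10 μM final, parasite-free screening media added to match infected plates; puromycin 10 μM positive, DMSO 0.5% negative; run in parallel with 48 h PbLuc assay at 37 °C, 5% CO2; viability by CellTiter-Glo luminescence, normalized to controls.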
Regarding `CN(Cc1ccccc1)C(=O)[C@@H]1Cc2[nH]cnc2CN1C`, the cytotoxicity at 10 µM was -3.92%.

On to `COCC(=O)N1CCN2C(=O)OC[C@H]2C1`, for which the cytotoxicity at 10 µM is 1.82%.

Take `CCc1nc(-c2ccc(NC(=O)N3CCCC3)cc2)no1`: the cytotoxicity at 10 µM came to 5.03%.

Consider `COCCn1ccc(=O)c(OCC(=O)Nc2ccc(Br)cc2)c1C`, for which the cytotoxicity at 10 µM is 0.185%.

Take `O=C(c1nnn(-c2ccc(C(F)(F)F)cc2)n1)N1CCC(O)CC1`: the cytotoxicity at 10 µM was -4.52%.

Consider `NC(=O)c1nc(COc2ccc3c(c2)OCO3)no1`, for which the cytotoxicity at 10 µM was 8.55%.

In the case of `CCOC(=O)C1CCN(c2nccc(-n3nc(C)cc3C)n2)CC1`, the cytotoxicity at 10 µM was -8.99%.

In the case of `COC(=O)CCn1ccc(=O)c2cc(OC)ccc21`, the cytotoxicity at 10 µM was found to be 3.88%.

Consider `CCn1nnnc1-c1cccc(NC(=O)COC2CCCC2)c1`, for which the cytotoxicity at 10 µM is -0.47%.

Turning to `CS(=O)(=O)CCn1ccc(NCc2ccc(C#N)cc2)n1`, the cytotoxicity at 10 µM worked out at 6.56%.

In the case of `CNS(=O)(=O)c1c(C)sc2ccccc12`, the cytotoxicity at 10 µM was 4.18%.

As for `NC(=O)C1CCN(C(=O)NC(Cc2ccccc2)C(F)(F)F)CC1` (configuration not stated), the cytotoxicity at 10 µM was -7.72%.

As to `Cc1nc(C(NC(=O)CN(C)C(C)C)c2ccccc2F)no1` (configuration not stated), the cytotoxicity at 10 µM is -2.64%.

With `CN(Cc1nc2ccccc2[nH]1)C(=O)CN(C)c1ccccc1`, the cytotoxicity at 10 µM is -2.46%.

With `CC(C)C(C)N(C)Cc1nnc(-c2ccc(Br)s2)o1` (configuration not stated), the cytotoxicity at 10 µM was -1.65%.

Turning to `COc1cc2nc(C)sc2cc1NC(=O)CN(C)C(C)C`, the cytotoxicity at 10 µM is -3.93%.

For the compound `Cc1nn(-c2ccccc2)c(C)c1CC(=O)NC1CC(=O)N(C)C1` (configuration not stated), the cytotoxicity at 10 µM came out at 6.08%.

Regarding `COc1ccc(C)cc1CN1CCN(Cc2nccn2C)C(C)C1` (configuration not stated), the cytotoxicity at 10 µM was 1.43%.

For the compound `COc1cc(CNC2CCCN(c3cccnn3)C2)cc2c1OCO2` (configuration not stated), the cytotoxicity at 10 µM was -2.22%.

As to `CNC(=O)CN(C)C1CCN(c2ccc(Cl)cc2)CC1`, the cytotoxicity at 10 µM was -1.15%.

Consider `Cc1sc(-c2ccco2)nc1C(=O)NCC1CCOC1` (configuration not stated), for which the cytotoxicity at 10 µM is -6.71%.

Turning to `CNS(=O)(=O)Cc1ccccc1CNc1ccc(C#N)cn1`, the cytotoxicity at 10 µM is -6.45%.

For the compound `COc1ccccc1CN1CCN(CCN2CCOC2=O)CC1`, the cytotoxicity at 10 µM was -11.2%.

With `CCC(C)NC(=O)c1cccc(CNC(=O)CC(F)(F)F)c1` (configuration not stated), the cytotoxicity at 10 µM worked out at 6.99%.

`CNC(=O)Cc1ccccc1NC(=O)NCc1ccc(SC)cc1`: the cytotoxicity at 10 µM was -1.88%.

Regarding `CCC(CC)N(C)S(=O)(=O)c1ccc(CCNC(C)=O)s1`, the cytotoxicity at 10 µM was -3.45%.

For `CCc1nnc(C(C)N(C)Cc2c(C)nn(-c3ccccc3)c2C)o1` (configuration not stated), the cytotoxicity at 10 µM is -9.85%.

`COCc1noc(-c2nn(-c3ccc(F)c(F)c3)c3c2CCC3)n1`: the cytotoxicity at 10 µM was -2.75%.

As for `Cn1ccnc1-c1noc(NCc2ccc(Cl)cc2)n1`, the cytotoxicity at 10 µM was -9.46%.

Take `CN(Cc1nccn1C)C(=O)C1COCC(=O)N1Cc1ccccc1` (configuration not stated): the cytotoxicity at 10 µM stood at 1.01%.

With `CC(C)Cn1ncc2cc(C(=O)N(C)Cc3cccc(O)c3)cnc21`, the cytotoxicity at 10 µM is -4.67%.

For `CSCc1cc(C(=O)NC2(C#N)CCSC2)ccc1F` (configuration not stated), the cytotoxicity at 10 µM is -4.59%.

With `CCn1ccnc1SCCn1cnc2ccsc2c1=O`, the cytotoxicity at 10 µM is -2.9%.

For `Cc1ccc(C(=O)Nc2ccc(N3CCCC3)cn2)cc1C`, the cytotoxicity at 10 µM turned out to be 26.9%.

Regarding `Cc1nc(C2CCCN2CCOCC2CC2)no1` (configuration not stated), the cytotoxicity at 10 µM was -4.56%.

`CCNc1nc(-c2cccnc2)c(-c2ccnc(NCCO)n2)s1`: the cytotoxicity at 10 µM was -13.7%.

In the case of `Cc1cc(N2Cc3cnn(CCO)c3C2)nc(-c2ccccc2)n1`, the cytotoxicity at 10 µM is -156%.

For `O=C1NCC2(CCCN(C(=O)Nc3ccc4scnc4c3)CC2)O1` (configuration not stated), the cytotoxicity at 10 µM is -5.59%.

Regarding `Cc1ccccc1CN1CCC(CNC(=O)Cn2cncn2)CC1`, the cytotoxicity at 10 µM worked out at 3.83%.

For the compound `O=C1O[C@@H]2CN(Cc3ccccc3F)C[C@@H]2N1CCCN1CCOCC1`, the cytotoxicity at 10 µM was -4.73%.

On to `CCC(CO)N(Cc1ccccc1C)Cc1ccccc1C(=O)O` (configuration not stated), for which the cytotoxicity at 10 µM is -6.32%.

In the case of `CSCCCN1CCC(c2nnc(Cn3ccnc3)n2C2CC2)CC1`, the cytotoxicity at 10 µM was found to be 0.872%.

`CC(=O)NC1CCN(C(=O)c2cnc(COc3ccccc3)nc2O)C1` (configuration not stated): the cytotoxicity at 10 µM is -5.3%.

For `COc1ccc(CCNC(=O)CN2CCOCS2(=O)=O)cc1`, the cytotoxicity at 10 µM was -2.64%.

Consider `Cc1ccnn1CC(=O)N1CCCN(C2Cc3ccccc3C2)CC1`, for which the cytotoxicity at 10 µM was -120%.

Turning to `CN1CCN(S(=O)(=O)N2CCCCC2CCc2ccc(O)cc2)CC1` (configuration not stated), the cytotoxicity at 10 µM is -1.94%.

Regarding `CCCSc1ccccc1NC(=O)N1CCN(C(=O)c2ccc[nH]2)CC1`, the cytotoxicity at 10 µM turned out to be 3.99%.

In the case of `CC(C)n1cnnc1CN(C)Cc1ccc(CN(C)S(C)(=O)=O)o1`, the cytotoxicity at 10 µM was -1.31%.

In the case of `CN1CCN(C[C@H]2CC[C@@H](Cc3ccc(CN4CCCC4)cc3)O2)CC1`, the cytotoxicity at 10 µM is -7.32%.

With `CCC1(CO)CCCN(Cc2nccn2Cc2ccccc2)C1` (configuration not stated), the cytotoxicity at 10 µM was -7.35%.

With `O=C1OCCN1C1CCN(Cc2cc3n(n2)CCCNC3)CC1`, the cytotoxicity at 10 µM was found to be 12.7%.

With `CN(C)c1cc(N(C)Cc2cc(C(C)(C)C)n[nH]2)ncn1`, the cytotoxicity at 10 µM is -0.629%.

On to `Cc1cccc(C)c1Oc1ncccc1CNC(=O)C1(C)CCCNC1` (configuration not stated), for which the cytotoxicity at 10 µM was determined as 0.687%.

`O=C(NC1CC(=O)N(C2Cc3ccccc3C2)C1)c1cnccn1` (configuration not stated): the cytotoxicity at 10 µM worked out at 0.661%.

Regarding `Cc1ccc(NC2CCN(C(=O)c3cscn3)CC2)nn1`, the cytotoxicity at 10 µM is -8.73%.

Take `Cc1ccc(-c2nc(C(=O)N3CCCC(C(N)=O)C3)cs2)c(C)c1` (configuration not stated): the cytotoxicity at 10 µM is -2.9%.

Regarding `COc1c(CNCCNC(=O)c2ccc(C)cc2)c(C(C)C)nn1C`, the cytotoxicity at 10 µM was -0.945%.

Consider `Cc1ccc(N2CCCC(NCc3nnc4n3CCCC4)C2=O)cc1` (configuration not stated), for which the cytotoxicity at 10 µM is -6.69%.

With `Cc1ccc(C)c(OCCC(=O)N2CCCN(CC(N)=O)CC2)c1`, the cytotoxicity at 10 µM was -8.54%.

Consider `CCN(CC1CCCO1)C(=O)Nc1ccc(OC)c(C)c1` (configuration not stated), for which the cytotoxicity at 10 µM is -12.9%.

In the case of `C1CCCN(C2CCCN(Cc3noc(C4CC4)n3)C2)CC1` (configuration not stated), the cytotoxicity at 10 µM was -8.84%.

Turning to `CCc1nc(CN(C)C2CCN(CCc3cccs3)C2)no1` (configuration not stated), the cytotoxicity at 10 µM is -8.7%.

With `O=C(NCC(=O)N1CCC2(CC1)OCCO2)c1ccoc1`, the cytotoxicity at 10 µM was -9.55%.

`Cc1ccc(F)cc1S(=O)(=O)NCc1cccc(C(=O)N2CCCC2)c1`: the cytotoxicity at 10 µM was -15.1%.

As for `COc1ccccc1C(=O)N(C)Cc1nnc2ccccn12`, the cytotoxicity at 10 µM is -2.45%.

On to `CCc1nc(C2CCCN(C(=O)NC3CC3)C2)no1` (configuration not stated), for which the cytotoxicity at 10 µM is -15.3%.

On to `Cc1cnn(CC2CCCN2C(=O)c2cn(-c3ccccc3)nc2C)c1` (configuration not stated), for which the cytotoxicity at 10 µM was -9.39%.

As for `O=C(N[C@H]1CN[C@H]2CCCO[C@H]21)c1ccno1`, the cytotoxicity at 10 µM is -6.92%.

In the case of `Cc1cc(C(=O)N2C[C@@H]3COC[C@]3(CN(C)C)C2)sc1C`, the cytotoxicity at 10 µM is -146%.

As to `C[C@H]1CN(C(=O)c2ccoc2)C[C@@]12CCN(CCN(C)C)C2=O`, the cytotoxicity at 10 µM was -1.77%.

Turning to `O=C(C[C@@H]1COC[C@H]2CN(C(=O)c3cccnc3)C[C@@H]12)N1CCOCC1`, the cytotoxicity at 10 µM is -105%.

As for `CSCC(=O)N1C[C@@H]2CC[C@H]1CN(Cc1ccccc1)C2`, the cytotoxicity at 10 µM is -14.9%.
